Measured values: publication PMC2819552 (Biochimica et biophysica acta, 2009)
Where “and” joins values, the source holds several entries; their conditions need not be identical. Equal entries are not always repeated. Where two headings read alike, the source gives them in different places.

Key:
[1] = system: H. anomala cells (alternative oxidase pathway); experiment: Induction of cyanide-resistant respiration in H. anomala cells; assay type: cell-based, Hansenula (Pichia) anomala; conditions: 10 μM inhibitor, cells shaken aerobically at 30°C for 2 hours; None = 0.181
[2] = system: cytochrome b in H. anomala mitochondria; experiment: Reduction of cytochrome b in H. anomala mitochondria; assay type: biochemical, Hansenula (Pichia) anomala
H. anomala mitochondria = experiment: Superoxide anion generation in H. anomala mitochondria; assay type: biochemical, Hansenula (Pichia) anomala
In short: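 Pre-incubated at 30°C in a chemiluminescence reader, then succinate added and inhibitors added in sequence. Read-out was the chemiluminescence peak-height increase sensitive to 0.5 µM superoxide dismutase.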

[3] = target: T1, Rb. capsulatus cytochrome bc1 complex (Rhodobacter capsulatus, UniProt D5ANZ2+D5ANZ3); assay type: biochemical; conditions: for Inhibition of re-reduction of cytochromes c (Qo site forward reaction): pH 7.0, Eh 100 mV
T1 sequence (D5ANZ3 1-437): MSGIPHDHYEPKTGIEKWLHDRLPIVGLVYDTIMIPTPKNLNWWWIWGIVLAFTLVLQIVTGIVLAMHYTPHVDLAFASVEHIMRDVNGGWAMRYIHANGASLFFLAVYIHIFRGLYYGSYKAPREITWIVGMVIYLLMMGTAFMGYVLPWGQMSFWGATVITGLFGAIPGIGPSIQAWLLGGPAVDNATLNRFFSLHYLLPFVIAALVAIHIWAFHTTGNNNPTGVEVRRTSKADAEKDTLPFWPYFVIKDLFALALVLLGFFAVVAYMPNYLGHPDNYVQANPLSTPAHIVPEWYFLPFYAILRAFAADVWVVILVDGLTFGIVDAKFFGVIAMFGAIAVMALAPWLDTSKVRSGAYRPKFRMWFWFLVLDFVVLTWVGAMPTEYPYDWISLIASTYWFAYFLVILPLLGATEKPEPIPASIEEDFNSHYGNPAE
T1 sequence (D5ANZ2 1-191): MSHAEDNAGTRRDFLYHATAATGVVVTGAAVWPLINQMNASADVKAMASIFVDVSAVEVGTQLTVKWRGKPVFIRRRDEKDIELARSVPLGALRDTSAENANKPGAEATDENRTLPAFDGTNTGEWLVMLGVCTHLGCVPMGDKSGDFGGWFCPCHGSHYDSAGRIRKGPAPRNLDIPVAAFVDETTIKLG
T1 sequence (D5ANZ4 22-279 partner): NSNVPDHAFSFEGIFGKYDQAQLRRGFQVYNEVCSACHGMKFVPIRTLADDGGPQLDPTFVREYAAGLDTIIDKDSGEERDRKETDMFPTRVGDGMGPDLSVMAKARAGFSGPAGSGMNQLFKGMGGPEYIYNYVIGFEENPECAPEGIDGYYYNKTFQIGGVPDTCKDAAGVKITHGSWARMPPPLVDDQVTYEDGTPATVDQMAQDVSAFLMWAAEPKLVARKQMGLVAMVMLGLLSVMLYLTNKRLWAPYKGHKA
In short: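 Rb. capsulatus chromatophores normalised to reaction centre (0.28 µM), with redox mediators and 2.5 µM valinomycin. Qo forward: 50 mM MOPS pH 7.0, 100 mM KCl, Eh 100 mV. Qi reverse: 50 mM glycine-NaOH pH 9.5, 100 mM KCl, 10 µM myxothiazol, Eh 125 mV.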

[4] = target: purified bovine cytochrome bc1 complex (Bos taurus, UniProt P00157+P13272); experiment: Cytochrome reduction by DBH2 in purified bovine cytochrome bc1 complex; assay type: biochemical
[5] = target: T2, Rieske iron-sulfur protein of Rb. capsulatus cytochrome bc1 complex (Rhodobacter capsulatus, UniProt D5ANZ2+D5ANZ3); experiment: EPR spectra of the reduced Rieske iron-sulfur protein in chromatophore membranes; assay type: binding; conditions: 10 to 30 μM inhibitor, ascorbate-reduced chromatophore membranes, 20 K
T2 sequence (D5ANZ3 1-437): T1 sequence (D5ANZ3 1-437)
T2 sequence (D5ANZ2 1-191): T1 sequence (D5ANZ2 1-191)
T2 sequence (D5ANZ4 22-279 partner): T1 sequence (D5ANZ4 22-279 partner)

rat liver mitochondria = experiment: Succinate-dependent O2 uptake activity in rat liver mitochondria; assay type: biochemical
[6] = 10 μM antimycin A3 added after 15 mM succinate + 10 μM ascochlorin
[7] = 10 μM inhibitor added after 15 mM succinate
[8] = 10 μM inhibitor added after 15 mM succinate + 10 μM antimycin A3

## CCCC[C@H]1C(=O)O[C@H](C)[C@H](NC(=O)c2cccc(NC=O)c2O)C(=O)O[C@@H](C)[C@@H]1OC(=O)CC(C)C [Antimycin A3]
[1]
  CN−-resistant O2 uptake activity: 7.77 nmol O2/min/mg wet cells
[2]; [6]
  ΔA 560–575 × 10^2 (cytochrome b reduction): 0.94
[2]; 10 μM antimycin A3 added after 15 mM succinate + 10 μM myxothiazol
  ΔA 560–575 × 10^2 (cytochrome b reduction): 1.08
[2]; [7]
  ΔA 560–575 × 10^2 (cytochrome b reduction): 1.27 and 1.28
H. anomala mitochondria; [6]
  Chemiluminescence Intensity (superoxide anion generation): 3.6 10^5 counts/min
H. anomala mitochondria; [7]
  Chemiluminescence Intensity (superoxide anion generation): 8.8 10^5 counts/min and 9.1 10^5 counts/min

## CC(/C=C/[C@@]1(C)[C@H](C)CCC(=O)[C@@H]1C)=C\Cc1c(O)c(Cl)c(C)c(C=O)c1O [Ascochlorin]
[1]
  CN−-resistant O2 uptake activity: 7.42 nmol O2/min/mg wet cells
[2]; [7]
  ΔA 560–575 × 10^2 (cytochrome b reduction): 0.92
[2]; [8]
  ΔA 560–575 × 10^2 (cytochrome b reduction): 0.85
[3]; 1 μM
  Inhibition of re-reduction of cytochromes c (Qo site forward reaction): partially
[3]; 10 μM
  Inhibition of re-reduction of cytochromes c (Qo site forward reaction): fully
[3]; 1 or 10 μM, 10 μM myxothiazol, pH 9.5, Eh 125 mV
  Inhibition of Qi site-mediated cytochrome b reduction (reverse reaction): completely inhibited
H. anomala mitochondria; [7]
  Chemiluminescence Intensity (superoxide anion generation): 2.6 10^5 counts/min
H. anomala mitochondria; [8]
  Chemiluminescence Intensity (superoxide anion generation): 4.6 10^5 counts/min
[4]; 3 μM bovine bc1, 31 μM ascochlorin, DBH2 25 μM, by the first spectrum
  Extent of rapid reduction of cytochrome c1: about 20%
[4]; ascochlorin and antimycin both present, 240 μM ascochlorin
  Rapid reduction of cytochrome bH and c1: about half
[4]; ascochlorin increased from 31 to 360 μM, compared to Fig. 4C
  Further decrease of the extent of the fast reactions: about a factor of two
[5]
  Effect on the Rieske ISP gx EPR transition: changes the gx transition

## O=C1C(O)=C([C@H]2CC[C@H](c3ccc(Cl)cc3)CC2)C(=O)c2ccccc21 [Atovaquone]
[1]
  CN−-resistant O2 uptake activity: 0.202 nmol O2/min/mg wet cells

## CC(=CCc1c(O)cc(C)c(C=O)c1O)CCC1(C)C(C)CCC(=O)C1C (centres unmarked) [LL-Z1272 ε]
Rat liver mitochondria
  Inhibition relative to that seen using ascochlorin: about 1/300

## CO/C(=C/C(N)=O)[C@H](C)[C@H](/C=C/c1csc(-c2csc([C@@H](C)/C=C/C=C/C(C)C)n2)n1)OC [Myxothiazol]
[1]
  CN−-resistant O2 uptake activity: 0.375 nmol O2/min/mg wet cells
[2]; [7]
  ΔA 560–575 × 10^2 (cytochrome b reduction): 1.16
[2]; [8]
  ΔA 560–575 × 10^2 (cytochrome b reduction): 1.03
H. anomala mitochondria; [8]
  Chemiluminescence Intensity (superoxide anion generation): 5.4 10^5 counts/min

## CCCCCCCCCC1=C(O)C(=O)c2scnc2C1=O [NHDBT, nonylhydroxydioxobenzothiazole]
[1]
  CN−-resistant O2 uptake activity: 0.225 nmol O2/min/mg wet cells

## C/C=C(C)/C=C/C=C/[C@H](OC)[C@@H](C)[C@@H](OC)[C@@H](C)CCc1oc2c(O)c(OC)cc(OC)c2c(=O)c1C [Stigmatellin]
[1]
  CN−-resistant O2 uptake activity: 0.433 nmol O2/min/mg wet cells

## CCCCCC[C@H]1C(=O)O[C@H](C)[C@H](NC(=O)c2cccc(NC=O)c2O)C(=O)O[C@@H](C)[C@@H]1OC(=O)CC(C)C [antimycin A]
[4]; 3 μM bovine bc1, 30 μM antimycin A, DBH2 25 μM
  Extent of rapid reduction of cytochrome bL: about 20%
[4]; 30 μM antimycin A, within a few minutes
  Level of cytochrome b reduction after reoxidation: about 10%

## Funiculosin
[1]
  CN−-resistant O2 uptake activity: 3.12 nmol O2/min/mg wet cells
